Laboratory results: ChEMBL document CHEMBL1146375, “Synthetic studies on novel benzimidazolopeptides with antimicrobial, cytotoxic and anthelmintic potential” (2007)
≈ marks a conversion by molar mass, not a printed value. Residues, ends and D or L forms follow the SMILES beside them. *: point of attachment. X2 = O=C(c1cc(-c2nc3ccc([N+](=O)[O-])cc3[nH]2)ccc1O)*

What was measured:
[1] = Growth inhibition of DLA cells at 500 ug/mL after 3 hrs; type: functional; details: Mus musculus
Procedure, shortened: (§1)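 DLA and EAC cells passaged intraperitoneally in albino mice, harvested after 15–20 days and adjusted to 1 × 10⁶ cells/mL. Dilutions in Dulbecco's medium (500–31.25, some down to 3.91 µg/mL; 5-FU reference) mixed 1:1 with cells and held 3 h at 37 °C. Trypan blue exclusion gave % growth inhibition; CTC50 by graphical extrapolation.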

[2] = Growth inhibition of DLA cells at 125 ug/mL after 3 hrs; type: functional; details: Mus musculus; procedure, shortened: as §1
[3] = Growth inhibition of DLA cells at 31.25 ug/mL after 3 hrs; type: functional; details: Mus musculus; procedure, shortened: as §1
[4] = system: Bacillus subtilis; assay: Antibacterial activity against Bacillus subtilis NCIM 2063 after 18 hrs by disc diffusion method; type: functional
Procedure, shortened: (§2)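 Modified Kirby-Bauer disc diffusion. Plates inoculated with spore suspension (about 6 × 10⁴ spores mL^-1). Sterile 6 mm paper discs carried test samples at 10 mg mL^-1; ciprofloxacin disc as reference, DMF disc as negative control. Plates held 18 h at 37 °C. Inhibition zone diameters (mm) averaged over triplicate sets.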

[5] = system: Candida albicans; assay: Antifungal activity against Candida albicans MUCC 29 after 48 hrs by tube dilution method; type: functional
Procedure, shortened: (§3)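 Tube dilution MIC as for bacteria (seven concentrations, 200–3.1 […]), with DMSO in place of DMF. Tubes inoculated with fungal culture and incubated 48 h at 37 °C. MIC read from presence or absence of growth.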

[6] = system: Pseudomonas aeruginosa; assay: Antibacterial activity against Pseudomonas aeruginosa NCIM 2034 after 18 hrs by tube dilution method; type: functional; details: NCIM 2034, 18 h
Procedure, shortened: (§4)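 Tube dilution MIC. Stock diluted in sterile broth to seven concentrations from 200 to 3.1 […]. Each tube inoculated with one loopful of test bacterium and incubated 18 h at 37 °C. MIC read from presence or absence of growth.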

[7] = Growth inhibition of EAC cells at 31.25 ug/mL after 3 hrs; type: functional; details: Mus musculus, Ehrlich; procedure, shortened: as §1
[8] = Growth inhibition of DLA cells after 3 hrs; type: functional; details: Mus musculus; procedure, shortened: as §1
[9] = Growth inhibition of DLA cells at 62.5 ug/mL after 3 hrs; type: functional; details: Mus musculus; procedure, shortened: as §1
[10] = system: Candida albicans; assay: Antifungal activity against Candida albicans MUCC 29 after 48 hrs by disc diffusion method; type: functional
Procedure, shortened: (§5)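 Agar well diffusion on plates inoculated with spore suspension in normal saline from cultures on Sabouraud's broth. Wells punched and loaded with test samples or griseofulvin at 10 mg mL^-1, with DMSO as negative control. Incubated 48 h at 37 °C.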

[11] = system: Escherichia coli; assay: Antibacterial activity against Escherichia coli NCIM 2065 after 18 hrs by tube dilution method; type: functional; details: NCIM 2065, 18 h
[12] = system: Microsporum audouinii; assay: Antifungal activity against Microsporum audouinii MUCC 545 after 48 hrs by tube dilution method; type: functional; procedure, shortened: as §3
[13] = Growth inhibition of EAC cells after 3 hrs; type: functional; details: Mus musculus, Ehrlich; procedure, shortened: as §1
[14] = system: Staphylococcus aureus; assay: Antibacterial activity against Staphylococcus aureus NCIM 2079 after 18 hrs by disc diffusion method; type: functional; procedure, shortened: as §2
[15] = Growth inhibition of EAC cells at 62.5 ug/mL after 3 hrs; type: functional; details: Mus musculus, Ehrlich; procedure, shortened: as §1
[16] = system: Microsporum audouinii; assay: Antifungal activity against Microsporum audouinii MUCC 545 after 48 hrs by disc diffusion method; type: functional; procedure, shortened: as §5
[17] = Growth inhibition of EAC cells at 500 ug/mL after 3 hrs; type: functional; details: Mus musculus, Ehrlich; procedure, shortened: as §1
[18] = system: Aspergillus niger; assay: Antifungal activity against Aspergillus niger MUCC 177 after 48 hrs by disc diffusion method; type: functional; procedure, shortened: as §5
[19] = Anthelmintic activity against Megascoplex konkanensis ICARBC 211 assessed as mean death time; type: functional
Procedure, shortened: (§6)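 Earthworms exposed to test suspensions at 2 mg mL^-1 (0.2% w/v), made by triturating compound with Tween 80 (0.5%) and distilled water, then mechanically stirred 30 min. Mebendazole suspension prepared alike as reference. Paralysis and death times recorded; death confirmed by no movement in 50 °C water. Means from triplicate sets.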

[20] = system: Trichophyton benhamiae; assay: Antifungal activity against Trichophyton mentagrophytes MUCC 665 after 48 hrs by disc diffusion method; type: functional, Arthroderma benhamiae; procedure, shortened: as §5
[21] = Growth inhibition of EAC cells at 250 ug/mL after 3 hrs; type: functional; details: Mus musculus, Ehrlich; procedure, shortened: as §1
[22] = system: Escherichia coli; assay: Antibacterial activity against Escherichia coli NCIM 2065 after 18 hrs by disc diffusion method; type: functional; procedure, shortened: as §2
[23] = Anthelmintic activity against Megascoplex konkanensis ICARBC 211 assessed as mean paralyzing time; type: functional; procedure, shortened: as §6
[24] = system: Pontoscolex corethrurus; assay: Anthelmintic activity against Pontoscolex corethrurus ICARBC 408 assessed as mean paralyzing time; type: functional; procedure, shortened: as §6
[25] = system: Trichophyton benhamiae; assay: Antifungal activity against Trichophyton mentagrophytes MUCC 665 after 48 hrs by tube dilution method; type: functional, Arthroderma benhamiae; procedure, shortened: as §3
[26] = system: Pontoscolex corethrurus; assay: Anthelmintic activity against Pontoscolex corethrurus ICARBC 408 assessed as mean death time; type: functional
Procedure, shortened: (§7)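 Earthworms exposed to test suspensions at 2 mg mL−1, prepared by triturating compound with Tween 80 (0.5%) and distilled water, stirring 30 min, then diluting to 0.2% w/v. Mebendazole suspension was made the same way. Death was confirmed by moving worms into 50 °C warm water and looking for movement. Mean death time (min) taken from triplicate sets.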

[27] = Growth inhibition of EAC cells at 125 ug/mL after 3 hrs; type: functional; details: Mus musculus, Ehrlich; procedure, shortened: as §1
[28] = system: Pseudomonas aeruginosa; assay: Antibacterial activity against Pseudomonas aeruginosa NCIM 2034 after 18 hrs by disc diffusion method; type: functional; procedure, shortened: as §2
[29] = system: Staphylococcus aureus; assay: Antibacterial activity against Staphylococcus aureus NCIM 2079 after 18 hrs by tube dilution method; type: functional; details: NCIM 2079, 18 h; procedure, shortened: as §4
[30] = system: Bacillus subtilis; assay: Antibacterial activity against Bacillus subtilis NCIM 2063 after 18 hrs by tube dilution method; type: functional; details: NCIM 2063, 18 h; procedure, shortened: as §4
[31] = system: Eudrilus; assay: Anthelmintic activity against Eudrilus sp. assessed as mean paralyzing time; type: functional; procedure, shortened: as §6
[32] = Growth inhibition of DLA cells at 250 ug/mL after 3 hrs; type: functional; details: Mus musculus; procedure, shortened: as §1
[33] = system: Eudrilus; assay: Anthelmintic activity against Eudrilus sp. assessed as mean death time; type: functional; procedure, shortened: as §7

| SMILES | inhibition zone (IZ) [4] [mm] | MIC [5] [mg/L] | MIC [6] [mg/L] | inhibition zone (IZ) [10] [mm] | MIC [11] [mg/L] | MIC [12] [mg/L] | inhibition zone (IZ) [14] [mm] | inhibition zone (IZ) [16] [mm] | inhibition zone (IZ) [18] [mm] | TIME [19] [h] | inhibition zone (IZ) [20] [mm] | inhibition zone (IZ) [22] [mm] | TIME [23] [h] | Time [24] [min] | MIC [25] [mg/L] | Time [26] [min] | inhibition zone (IZ) [28] [mm] | MIC [29] [mg/L] | MIC [30] [mg/L] | Time [31] [min] | other results |
| --- | --- | --- | --- | --- | --- | --- | --- | --- | --- | --- | --- | --- | --- | --- | --- | --- | --- | --- | --- | --- | --- |
| CC(C)[C@H](NC(=O)c1cc(-c2nc3ccc([N+](=O)[O-])cc3[nH]2)ccc1O)C(=O)N[C@@H](Cc1ccccc1)C(=O)N[C@@H](Cc1cnc[nH]1)C(=O)O | 13 | 6 (≈ 8.79 µM) | 12.5 (≈ 18.3 µM) | 19 | 12.5 (≈ 18.3 µM) | 12.5 (≈ 18.3 µM) | 11 | 12 | 19 | 0.326 | 13 | 16 | 0.174 | 11.87 | 6 (≈ 8.79 µM) | 22.79 | 24 | 12.5 (≈ 18.3 µM) | 6 (≈ 8.79 µM) | 11.55 | inhibition at 500 µg/mL [1]: 42.1%; inhibition at 125 µg/mL [2]: 26.3%; inhibition at 31.25 µg/mL [3]: 10.5%; inhibition at 31.25 µg/mL [7]: 3.57%; CC50 [8]: > 718 µM; inhibition at 62.5 µg/mL [9]: 21%; CC50 [13]: > 718 µM; inhibition at 62.5 µg/mL [15]: 3.57%; inhibition at 500 µg/mL [17]: 10.7%; inhibition at 250 µg/mL [21]: 7.14%; inhibition at 125 µg/mL [27]: 7.14%; inhibition at 250 µg/mL [32]: 28.9%; Time [33]: 21.72 min |
| COC(=O)CNC(=O)[C@H](CC(C)C)NC(=O)[C@@H]1CCCN1C(=O)[C@H](Cc1cnc[nH]1)NC(=O)c1cc(-c2nc3ccc([N+](=O)[O-])cc3[nH]2)ccc1O (X2-HPLG-OMe) | 14 | 6 (≈ 8.36 µM) | 6 (≈ 8.36 µM) | 20 | 12.5 (≈ 17.4 µM) | 6 (≈ 8.36 µM) | 10 | 12 | 17 | 0.334 | 15 | 14 | 0.188 | 13.76 | 6 (≈ 8.36 µM) | 21.72 | 24 | 12.5 (≈ 17.4 µM) | 6 (≈ 8.36 µM) | 11.23 | inhibition at 500 µg/mL [1]: 39.5%; inhibition at 125 µg/mL [2]: 23.7%; inhibition at 31.25 µg/mL [3]: 28.7%; inhibition at 31.25 µg/mL [7]: 3.57%; CC50 [8]: > 697 µM; inhibition at 62.5 µg/mL [9]: 15.8%; CC50 [13]: > 697 µM; inhibition at 62.5 µg/mL [15]: 7.14%; inhibition at 500 µg/mL [17]: 28.7%; inhibition at 250 µg/mL [21]: 21.4%; inhibition at 125 µg/mL [27]: 10.7%; inhibition at 250 µg/mL [32]: 31.6%; Time [33]: 20.33 min |
| COC(=O)[C@@H]1CCCN1C(=O)c1ccc(-c2nc3cc(C)c(C)cc3[nH]2)cc1 | 13 | 6 (≈ 15.9 µM) | 6 (≈ 15.9 µM) | 16 | 12.5 (≈ 33.1 µM) | 25 (≈ 66.2 µM) | 11 | 9 | 17 | 0.676 | 13 | 17 | 0.473 | 35.57 | 6 (≈ 15.9 µM) | 50.26 | 22 | 12.5 (≈ 33.1 µM) | 6 (≈ 15.9 µM) | 32.25 | inhibition at 250 µg/mL [32]: 18.4%; Time [33]: 45.34 min |
| COC(=O)[C@H](Cc1c[nH]c2ccccc12)NC(=O)c1cc(I)c(-c2nc3cc(C)c(C)cc3[nH]2)c(I)c1 | 16 | 6 (≈ 8.35 µM) | 6 (≈ 8.35 µM) | 18 | 12.5 (≈ 17.4 µM) | 12.5 (≈ 17.4 µM) | 12 | 9 | 19 | 0.371 | 12 | 19 | 0.217 | 17.1 | 6 (≈ 8.35 µM) | 29.29 | 25 | 12.5 (≈ 17.4 µM) | 6 (≈ 8.35 µM) | 13.5 | Time [33]: 24.02 min |
